Results from ChEMBL document CHEMBL1137516, “A novel class of potent NF-kappaB signaling inhibitors” (Bioorg Med Chem Lett, 2007).

Tests used:
[1] = Inhibition of NF-kappaB in A549 cells after 5 hrs by reporter gene assay; type: cell-based; settings: Homo sapiens, A549, 5 h
Summary of the method: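 A549 cells stably transfected with a pNF-κB-SEAP reporter were plated at 2 · 10^4/well and left to attach overnight. They were pre-incubated 5 h with compound at 100, 30, 10, 3, 1, 0.3, 0.1 and 0 µM, then stimulated with 10 ng/ml TNF-α for 22 h. Supernatant SEAP was read by chemiluminescence, viability by CellTiter-Blue, with four replicates per concentration.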

PBMC = test: Antiproliferative activity against human PBMC; type: functional, cell-based
Summary of the method: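 Human peripheral blood mononuclear cells were stimulated with phytohemagglutinin, so the proliferation read-out reflects mainly T-cells.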

[2] = Inhibition of chymotrypsin like activity of human 20S proteasome
Summary of the method: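 20S proteasome (1.3 µg) was pre-incubated 10 min at room temperature in 25 mM HEPES pH 7.5, 0.5 mM EDTA, 0.033% SDS, then added to compound in DMSO and Suc-LLVY-AMC substrate (75 µM in the substrate solution). Fluorescence (ex 360/em 465 nm) was followed 20 min at 30 °C as RFU/min. Eight inhibitor concentrations were run in triplicate, and IC50 came from a four-parameter logistic fit.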

A549 = test: Inhibition of NF-kappaB in A549 cells at 20 uM after 5 hrs by reporter gene assay; type: cell-based; settings: Homo sapiens

Row | Compound | EC50 [1] [nM] | also measured
1 | N#Cc1ccc(CN2CCC(c3nc(C(=O)N4CCN(c5cccc(C(F)(F)F)c5)CC4)cs3)CC2)cc1 | 8500 | –
2 | Cc1cc2nnc(C(=O)N3CCC(c4nc(C(=O)N5CCN(c6cccc(C(F)(F)F)c6)CC5)cs4)CC3)c(C)n2n1 | > 20000 | –
3 | O=C(c1ccsc1)c1ccc2[nH]c(NC(=O)c3csc(C4CCN(c5ncnc6ccsc56)CC4)n3)nc2c1 | 500 | –
4 | O=C(c1ccccc1)c1ccc2[nH]c(NC(=O)c3csc(C4CCN(c5cc(C(F)(F)F)ncn5)CC4)n3)nc2c1 | 500 | –
5 | COc1cc(N2CCC(c3nc(C(=O)N4CCN(c5cccc(C(F)(F)F)c5)CC4)cs3)CC2)nc(OC)n1 | 5000 | –
6 | O=C(c1csc(C2CCN(c3ccc(C(F)(F)F)cc3)CC2)n1)N1CCN(c2cccc(C(F)(F)F)c2)CC1 | 20000 | IC50 [2]: 480 nM
7 | O=C(c1ccccc1)c1ccc2[nH]c(NC(=O)c3csc(C4CCN(C(=O)c5ccccc5OC(F)(F)F)CC4)n3)nc2c1 | 800 | –
8 | Cc1cc2nnc(C(=O)N3CCC(c4nc(C(=O)NC5CCN(Cc6ccccc6)C5)cs4)CC3)c(C)n2n1 (stereo not given) | – | inhibition (A549): 30%; IC50 [2]: 580 nM; IC50 (PBMC): 37000 nM
9 | Cc1cc2nnc(C(=O)N3CCC(c4nc(C(=O)Nc5nc6cc(C(=O)c7ccccc7)ccc6[nH]5)cs4)CC3)c(C)n2n1 | 900 | –
10 | COc1cccc(NC(=O)N2CCC(c3nc(C(=O)N4CCN(c5cccc(C(F)(F)F)c5)CC4)cs3)CC2)c1 | 7200 | –
11 | O=C(c1csc(C2CCN(S(=O)(=O)c3cccs3)CC2)n1)N1CCN(c2cccc(C(F)(F)F)c2)CC1 | 20000 | –
12 | COc1nc(OC)nc(N2CCC(c3nc(C(=O)Nc4nc5cc(C(=O)c6ccccc6)ccc5[nH]4)cs3)CC2)n1 | 800 | –
13 | COc1nc(OC)nc(N2CCC(c3nc(C(=O)N4CCN(c5cccc(C(F)(F)F)c5)CC4)cs3)CC2)n1 | 4700 | IC50 (PBMC): 15000 nM
14 | Cc1cc2nc(NC(=O)c3csc(C4CCN(C(=O)c5ccccc5OC(F)(F)F)CC4)n3)[nH]c2cc1C | 3000 | –
15 | O=C(Nc1cccc(F)c1)N1CCC(c2nc(C(=O)N3CCN(c4cccc(C(F)(F)F)c4)CC3)cs2)CC1 | 3400 | –
16 | O=C(c1csc(C2CCN(S(=O)(=O)c3ccc(F)cc3Cl)CC2)n1)N1CCN(c2cccc(C(F)(F)F)c2)CC1 | 20000 | –

The next lines start with results.

Row | EC50 [1] [nM] | Compound | also measured
17 | 500 | COC(=O)c1nc2nccc(N3CCC(c4nc(C(=O)Nc5nc6cc(C(=O)c7ccccc7)ccc6[nH]5)cs4)CC3)n2n1 | IC50 (PBMC): 2500 nM
18 | 300 | COc1cc(N2CCC(c3nc(C(=O)Nc4nc5cc(C(=O)c6ccccc6)ccc5[nH]4)cs3)CC2)nc(OC)n1 | IC50 [2]: > 3000 nM
19 | 100 | Cc1cc2nccc(N3CCC(c4nc(C(=O)Nc5nc6cc(C(=O)c7ccccc7)ccc6[nH]5)cs4)CC3)n2n1 | –
20 | 100 | O=C(c1ccccc1)c1ccc2[nH]c(NC(=O)c3csc(C4CCN(c5ccnc6ncnn56)CC4)n3)nc2c1 | IC50 (PBMC): 3600 nM
21 | 300 | O=C(c1ccccc1)c1ccc2[nH]c(NC(=O)c3csc(C4CCN(c5ccncc5[N+](=O)[O-])CC4)n3)nc2c1 | –
22 | 200 | O=C(c1ccccc1)c1ccc2[nH]c(NC(=O)c3csc(C4CCN(c5ncnc6ccsc56)CC4)n3)nc2c1 | IC50 (PBMC): 2200 nM
23 | 300 | N#Cc1ccc(CN2CCC(c3nc(C(=O)Nc4nc5cc(C(=O)c6ccccc6)ccc5[nH]4)cs3)CC2)cc1 | –
24 | 300 | O=C(c1ccccc1)c1ccc2[nH]c(NC(=O)c3csc(C4CCN(c5ncnc6nc[nH]c56)CC4)n3)nc2c1 | –
25 | 300 | COc1cc2ncnc(N3CCC(c4nc(C(=O)Nc5nc6cc(C(=O)c7ccccc7)ccc6[nH]5)cs4)CC3)c2cc1OC | –
26 | 400 | COc1nc(OC)nc(N2CCC(c3nc(C(=O)Nc4nc5cc(C(=O)c6ccsc6)ccc5[nH]4)cs3)CC2)n1 | –
27 | 300 | Cc1cc2nc(NC(=O)c3csc(C4CCN(c5ncnc6ccsc56)CC4)n3)[nH]c2cc1C | –
